pIC50: −log10 of the molar value.
What was measured:
Trypanosoma cruzi [1] = assay: Antitrypanosomal activity against Trypanosoma cruzi Y bloodstream trypomastigotes isolated from infected Swiss mouse blood assessed as lysis level at 8.0 uM after 24 hrs; assay type: functional
Trypanosoma cruzi [2] = assay: Antitrypanosomal activity against Trypanosoma cruzi Y bloodstream trypomastigotes isolated from infected Swiss mouse blood assessed as lysis level at 32.0 uM after 24 hrs; assay type: functional
Trypanosoma cruzi [3] = assay: Antitrypanosomal activity against Trypanosoma cruzi Y bloodstream trypomastigotes isolated from infected Swiss mouse blood assessed as lysis level at 2.0 uM after 24 hrs; assay type: functional
Trypanosoma cruzi [4] = assay: Antitrypanosomal activity against Trypanosoma cruzi Y bloodstream trypomastigotes isolated from infected Swiss mouse blood assessed as lysis level at 0.5 uM after 24 hrs; assay type: functional
Trypanosoma cruzi [5] = assay: Antitrypanosomal activity against Trypanosoma cruzi Y bloodstream trypomastigotes isolated from infected Swiss mouse blood assessed as lysis level after 24 hrs; assay type: functional, organism-based
Outline: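 Infected mouse blood diluted with healthy mouse blood to 10⁶ trypomastigotes ml⁻¹. Compounds dissolved in DMSO, added to the blood, and incubated at 4 °C for 24 h. Remaining trypomastigotes were counted. Run in triplicate alongside DMSO and crystal violet controls. IC50 is the concentration lysing 50% of parasites.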

Row | SMILES | pIC50 (Trypanosoma cruzi [5]) | Activity (Trypanosoma cruzi [1]) [%] | Activity (Trypanosoma cruzi [2]) [%] | Activity (Trypanosoma cruzi [3]) [%] | Activity (Trypanosoma cruzi [4]) [%]
1 | CCCCCCCC/C=C/CCCCCCCC1=C(C)C(=O)c2ccccc2C1=O | 4.49 | 35.1 | 34 | 25.1 | 27.2
2 | CCCCC/C=C/C/C=C/CCCCCCCC1=CC(=O)c2ccccc2C1=O | 4.58 | 30.9 | 49.2 | 7.8 | 0
3 | CCCCCCCC1=C(CCCCCCC)C(=O)c2ccccc2C1=O | 3.91 | 10.6 | 18.3 | 8.9 | 8.1
4 | O=C1C(CCCCc2ccccc2)=C(CCCCc2ccccc2)C(=O)c2ccccc21 | 4.60 | 35.1 | 44 | 21.5 | 3
5 | COc1ccc(C(CC(=O)O)C2=C(C)C(=O)c3ccccc3C2=O)cc1 (racemic) | 4.76 | 34 | 55 | 24.6 | 12
6 | COc1ccc(C(CC(=O)O)C2=CC(=O)c3ccccc3C2=O)cc1 (racemic) | 4.31 | 14.1 | 38.7 | 10.5 | 0
7 | CN(C)c1ccc(C(=C2C=CC(=[N+](C)C)C=C2)c2ccc(N(C)C)cc2)cc1 [GENTIAN VIOLET] | 4.51 | – | – | – | –
8 | O=C1C=C(O)C(=O)c2ccccc21 [LAWSONE] | < 2.60 | – | – | – | –

Continued, in another order:

Row | pIC50 (Trypanosoma cruzi [5]) | SMILES | Activity (Trypanosoma cruzi [1]) [%] | Activity (Trypanosoma cruzi [2]) [%] | Activity (Trypanosoma cruzi [3]) [%] | Activity (Trypanosoma cruzi [4]) [%]
9 | 4.97 | CCCCCCCC/C=C/CCCCCCCC1=C(O)C(=O)c2ccccc2C1=O | 51.3 | 57.6 | 22.5 | 13.1
10 | 5.09 | CCCCCCCC/C=C/CCCCCCCC1=CC(=O)c2ccccc2C1=O | 46.1 | 49.2 | 45.5 | 37.2
11 | 5.11 | CCCCC/C=C\C/C=C/CCCCCCCC1=C(O)C(=O)c2ccccc2C1=O | 42.9 | 50.8 | 47.6 | 44.5
12 | 4.77 | CCCCC/C=C/C/C=C/CCCCCCCC1=C(C)C(=O)c2ccccc2C1=O | 47.1 | 44.5 | 25.6 | 15.2
